# Shown is part of a subset that was picked to be rich in hits.
# HUVEC inhibit: blocks proliferation of human endothelial cells; HUVEC proliferation, CellTiter-Glo luminescence, 72 h; hits give low values; viability, % at 10 µM (by protocol); 86,000 compounds, 1.1% hits; AID 648;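 active means viability at or below 30%; inactive means viability above 30%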;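 further: 100% = median luminescence of DMSO-only cell control wells on each plate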
# HCT116 bCat-KO: beta-catenin-lacking colon tumor cell growth suppression. HCT116 beta-catenin knockout viability, CellTiter-Glo, 60 h; hits give low values. viability, % at 10 µM. 140,000 compounds, 1.5% hits. AID 818;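 active means viability at or under a set limit, the compound median less 4 SD, cut at about 6% in these data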;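 further: 0% = Hyamine 1622 control at 20 µM and 100% = untreated cell control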
# PTEN del growth: PTEN-deleted cell growth suppression. HCT116 PTEN-null viability, CellTiter-Glo, 60 h; hits give low values. viability, % at 10 µM. 140,000 compounds, 1.2% hits;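 active means viability at or below a set limit, 4 SD under the median of all tested compounds, cut at about 3.7% in these data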;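 further: PTEN knockout HCT116 line with beta catenin targeted HCT116 as companion control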
# PTK2B oligo ant: antagonists of human Pyk2 oligomerization; Q293 cells, Pyk2 FERM NanoBiT luminescence; hits give low values; Q14289; z-score (the deposit names both 25 µM and 10 µM); 99,000 compounds, 0.83% hits; AID 1347419;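 active means Z-score of -3 or lower, scaled per plate to the spread of control and sample wells; inactive means z-score above -3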;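 further: negative z-score means lost luminescence so less FERM oligomerization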
# Fibroblast inh: blocks proliferation of human lung fibroblasts; AID 719; 85,000 compounds, 1.1% hits; LL 47 human lung fibroblast viability, ATP luminescence; hits give low values; viability, % at 10 µM;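 active means viability at or below 50% in the single dose screen; inactive means viability above 50%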;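 further: compound exposure lasted 72 h before the ATP readout; 100% = median luminescence of untreated cell-only wells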
#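 Test system: LL 47 human lung fibroblasts; Quantity: 1,150 cells/well; Buffer or medium: IMEM plus 15% FBS; Dosing: tenfold compound dosing solution, DMSO at 0.1%; Timing: overnight cell rest, 72 h compound treatment at 37 °C; Detection: ATP-based CellTiter-Glo luminescent readout; Read-out basis: viability percentage against median untreated-cell control; Controls: cell-only wells, no compound.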
# H69AR inhibit: growth inhibitors of human H69AR lung tumor cells; H69AR lung tumor viability, ATP luminescence, 72 h; hits give low values; viability, % at 10 µM; 85,000 compounds, 6% hits; AID 598;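 active means viability at or below 40%; inactive means viability above 40%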;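 further: multidrug resistant small cell line overexpressing MRP-1 efflux transporter; 100% = mean luminescence of untreated control wells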
# The depositor's hits bear a star; . = not tested or not shown.
SMILES,HUVEC inhibit,HCT116 bCat-KO,PTEN del growth,PTK2B oligo ant,Fibroblast inh,H69AR inhibit
COC(=O)CNc1nc(-c2cccnc2)nc2ccccc12,88,96,104,-1.8,97,81
COc1cc2c(cc1NC(=O)CSc1nnnn1-c1ccccc1)oc1ccccc12,57,35,51,-1.1,76,19*
CCCc1cc(C(N)=O)c(NC(C)=O)s1,85,91,82,-0.44,99,40*
O=C(Nc1ccc(Cl)c(S(=O)(=O)N2CCOCC2)c1)c1ccccc1-c1ccc(C(F)(F)F)cc1,.,49,39,.,.,.
OC(Cc1cccnc1)(Cc1cccnc1)c1cc2ccccc2[nH]1,.,97,89,.,.,.
COCCn1c(=S)[nH]c2cc(C(=O)N3CCN(c4ccc(F)cc4)CC3)ccc2c1=O,91,89,83,1.3,92,35*
CCOC(=O)Cn1c(=O)c2c(nc(N3CCCCC3)n2Cc2ccccc2)n(C)c1=O,102,79,79,-1.1,96,24*
COc1ccc(C2Oc3ccccc3C3=C2C(c2cccs2)n2ncnc2N3)cc1 (stereo unspecified),58,40,22,-3.7*,46*,18*
CCc1cccc(C)c1NC(=O)CSc1nnc(CCCOc2ccc(Cl)cc2Cl)n1C,.,71,62,.,.,.
COc1ccc(CCNC(=O)CSc2nn(-c3ccccc3)c(=S)s2)cc1OC,.,93,87,-1.1,.,.
CCc1cccc(CC)c1NC(=O)COC(=O)CC1c2ccccc2CCN1S(=O)(=O)c1ccccc1 (stereo unspecified),.,73,71,.,.,.
Cc1ccc2nc(NC(=O)CSc3ncnc4c3oc3ccccc34)sc2c1,35,50,62,.,92,26*
O=C(Nc1cccc(-c2nc3ccccc3[nH]2)c1)c1ccco1,77,96,84,-1,96,34*
CCOC(=O)C1CN(S(=O)(=O)c2cccc(C(F)(F)F)c2)c2cc(CC(=O)OC)ccc2O1 (stereo unspecified),.,93,87,-0.07,.,.
O=C(COc1ccccc1)N/N=C/c1ccc([N+](=O)[O-])o1,.,1.3*,1.0*,.,.,.
CC(=O)N1CCc2c(sc(NC(=O)C3CC3)c2-c2nc3ccccc3s2)C1,70,6.0*,20,.,88,50
Cc1nc(NC2=NCN(CCCN3CCOCC3)CN2)nc2c(C)cccc12,45,19,26,1,28*,2.3*
O=C(/C=C/NNC(=O)c1ccccc1)c1ccc(Br)cc1,73,90,99,-0.25,59,34*
C/C(=N/NC(=O)c1cc2ccccc2cc1O)C1C(=O)c2ccccc2C1=O,63,58,76,-1.3,75,36*
Cc1c(C(=O)NC(C)C)sc2ncn(CC(=O)N3CCC(C)CC3)c(=O)c12,91,100,102,-0.3,106,91
CN(C)c1ccc(C(=O)c2ccc(N(C)C)c(N)c2)cc1N,78,78,87,-0.5,85,22*
COc1ccc(/C=C/C(=O)c2ccccc2)cc1Cn1nnc2ccccc21,.,2.9*,2.8*,.,.,.
Cc1ccc(N=C(NOCc2ccc(Cl)cc2Cl)c2nonc2N)c(C)c1,92,42,54,-0.78,83,66
N#C/C(=C\Nc1ccc2c(c1)OCCO2)c1nc2ccccc2[nH]1,74,80,77,-1.9,104,19*
CC1(C)Cc2c(cnn2-c2ccccc2)-c2c1c1ccccc1n2CC(O)CCl (stereo unspecified),60,72,66,-0.29,92,25*
SMILES,HUVEC inhibit,HCT116 bCat-KO,PTEN del growth,PTK2B oligo ant,Fibroblast inh,H69AR inhibit
CCOc1ccccc1NC(=O)COC(=O)CSc1ccc(Cl)cc1,.,103,94,.,.,.
O=C1c2cccc3c(O)ccc(c23)C(=O)N1Cc1ccccc1,.,101,118,-0.09,.,.
CCOC(=O)C1=C(C)NC(C)=C(C(=O)OCC)C1C(=O)O,82,96,88,0.32,.,94
CC(C)Nc1nc(NC(C)C)nc(SCCOC(=O)Nc2ccc(Cl)cc2Cl)n1,.,85,91,-0.41,.,.
CCCCn1c2c(c(=N)c3c1CCC3)CCC2,79,18,31,-1.3,79,87
Cc1ccc(C(C[N+](=O)[O-])c2c(-c3ccccc3O)[nH][nH]c2=O)cc1 (stereo unspecified),.,3.5*,3.6*,.,.,.
CCCCNC(=O)CSc1nc2cc(OC)c(OC)cc2c(=O)n1Cc1ccc(OC)cc1,.,1.3*,0.6*,0.59,.,.
COC(=O)C1=CNC=C(C(=O)OC)C1c1ccc(Cl)cc1,108,91,83,-3.8*,100,99
O=C(Nc1nc(-c2ccccn2)cs1)c1ccc(Br)s1,24*,7,13,-0.96,27*,13*
CCCC(=O)Nc1nc2ccc(NC(=O)c3ccc(Br)o3)cc2s1,59,72,73,-2.6,91,90
CCCCn1c(NC(=S)Nc2ccccc2)nc2ccccc21,.,41,30,-0.77,.,.
Cc1[nH]c(=O)[nH]c(=O)c1/C=C/C(=O)OCC(C)C,.,85,93,.,.,.
COCCCNC(=S)Nc1ccc2c(c1)OCCO2,.,93,95,.,.,.
COc1cc(C(=O)Nc2ccccc2C2COC(=O)C2=N)cc(OC)c1OC (stereo unspecified),.,91,92,.,.,.
CC(C(=O)NC(=O)NCc1ccccc1)N1C(=O)c2ccccc2C1=O (stereo unspecified),94,0.9*,0.9*,0.78,100,94
O=C(CSc1nc2cccnc2n1Cc1ccccc1)NC1CCCCC1,105,85,91,-0.99,100,85
CCc1ccc2c(c1)/C(=N/OC)C(=O)N2,.,96,97,.,.,.
CCOC(=O)CSC1=N/C(=C\c2ccc(OC)c(OC)c2)C(=O)N1C,.,99,99,.,.,.
COc1ccc(/C=C/C(=O)CC(O)(c2ccccc2)C(F)(F)F)cc1 (stereo unspecified),62,45,45,-1.2,88,38*
COc1ccc(OC/C(O)=C(\C#N)c2nc3ccccc3[nH]2)cc1,.,97,84,0.01,.,.
CC(C)OCCCNS(=O)(=O)c1ccc2ccccc2c1,90,95,106,0.08,108,102
COc1ccc(S(=O)(=O)Cc2ccc(C(=O)N3CCN(c4cccc(C)c4)C(C)C3)o2)cc1 (stereo unspecified),50,23,21,.,56,25*
COc1ccc2nc(NC(=O)CSC3=NCCS3)sc2c1,30*,73,78,-0.32,94,43
Cc1ccc(NC(=S)N/N=C/c2ccc([N+](=O)[O-])s2)cc1,.,1.6*,1.8*,.,.,.
C=CCSc1ncc(C#N)c(N)n1,98,100,96,0.49,103,98
S=C1NCCOCCOCCOCCOCCNC(=S)NCCOCCOCCOCCOCCN1,98,95,102,-0.6,96,95
Cc1ccc(S(=O)(=O)c2nc(-c3ccc(F)cc3)oc2SCC(=O)NCC2CCCO2)cc1 (stereo unspecified),71,38,25,0.37,62,28*

# Screening data deposited in PubChem by several laboratories.
